The nature of data set [1]: Ratio of drug concentration in brain to plasma in Sprague-Dawley rat at 1 mg/kg, iv. The format is ADME, organism-based. A digest of the protocol:
(§1)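 Single intravenous dose of 1 mg/kg given to fed Sprague–Dawley rats (n = 3); plasma and brain samples collected for pharmacokinetic parameters, with total brain:plasma ratio computed.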

Data set [2] has as its target Glycogen synthase kinase-3 beta (Homo sapiens) (UniProt P49841). Kind of data set: Inhibition of wild-type human full length GSK3B (M1 to T433 residues) expressed in mammalian expression system assessed as remaining activity at 1 uM by Kinomescan method relative to control. A digest of the protocol:
(§2)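 KINOMEscan competition binding panel run with inhibitor at 1 μM; read-out is remaining kinase activity (percent of control).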

The target of data set [3] is Homeodomain-interacting protein kinase 2 (Homo sapiens, UniProt Q9H2X6). Kind of data set: Binding affinity to wild-type human partial length HIPK2 (M153 to S564 residues) expressed in mammalian expression system measured after 1 hr by competitive binding assay.
Chain of Homeodomain-interacting protein kinase 2 (Q9H2X6 whole entry, the tested form may be a part): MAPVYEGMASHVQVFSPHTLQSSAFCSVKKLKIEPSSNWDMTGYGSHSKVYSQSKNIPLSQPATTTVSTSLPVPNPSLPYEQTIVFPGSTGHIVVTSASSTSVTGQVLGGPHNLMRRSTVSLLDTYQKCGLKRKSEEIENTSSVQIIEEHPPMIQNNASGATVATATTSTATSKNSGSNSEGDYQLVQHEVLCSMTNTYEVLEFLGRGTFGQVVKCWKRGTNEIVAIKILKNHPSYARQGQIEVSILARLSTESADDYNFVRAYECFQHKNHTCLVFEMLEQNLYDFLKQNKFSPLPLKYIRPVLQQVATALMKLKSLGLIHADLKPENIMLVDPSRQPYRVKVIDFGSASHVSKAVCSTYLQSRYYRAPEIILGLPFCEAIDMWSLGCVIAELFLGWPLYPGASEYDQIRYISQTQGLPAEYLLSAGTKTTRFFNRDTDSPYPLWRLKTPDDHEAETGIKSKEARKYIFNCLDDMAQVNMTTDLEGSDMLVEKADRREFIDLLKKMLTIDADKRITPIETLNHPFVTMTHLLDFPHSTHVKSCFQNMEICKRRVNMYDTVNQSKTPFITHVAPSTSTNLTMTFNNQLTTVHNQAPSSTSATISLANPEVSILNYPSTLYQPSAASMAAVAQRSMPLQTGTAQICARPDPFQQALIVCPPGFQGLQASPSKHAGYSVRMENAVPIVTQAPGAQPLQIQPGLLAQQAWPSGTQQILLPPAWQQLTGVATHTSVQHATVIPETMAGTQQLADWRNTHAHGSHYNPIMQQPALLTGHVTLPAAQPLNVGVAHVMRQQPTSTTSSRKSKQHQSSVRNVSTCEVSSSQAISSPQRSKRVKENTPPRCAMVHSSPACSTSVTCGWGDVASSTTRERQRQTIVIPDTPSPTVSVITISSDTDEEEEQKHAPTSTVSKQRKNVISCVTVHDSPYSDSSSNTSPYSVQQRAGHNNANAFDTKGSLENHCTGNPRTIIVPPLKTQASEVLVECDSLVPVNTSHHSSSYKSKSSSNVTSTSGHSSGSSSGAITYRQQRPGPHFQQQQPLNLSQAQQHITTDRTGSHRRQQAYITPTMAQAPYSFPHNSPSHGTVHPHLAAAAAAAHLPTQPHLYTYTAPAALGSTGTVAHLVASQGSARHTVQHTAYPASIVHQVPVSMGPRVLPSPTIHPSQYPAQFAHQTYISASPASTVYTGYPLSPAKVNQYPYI
Data set [4] is described as follows: Thermodynamic solubility of the compound at pH 6.8. Conditions: buffer, read-out: Therm_solubility. The format is physicochemical. A digest of the protocol:
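Thermodynamic solubility measured at pH 6.8 in a single experiment, reported in […].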

Data set [5] is described as follows: AUC infinity in Sprague-Dawley rat at 1 mg/kg, iv. The arrangement: time infinity, route intravenous, dose 1 mg/kg. As to conditions: in vivo. The class given is ADME, organism-based. A digest of the protocol:
as §1

Data set [6] concerns the target T1, Dual specificity tyrosine-phosphorylation-regulated kinase 2 (Homo sapiens) (UniProt Q92630).
T1 sequence (whole entry): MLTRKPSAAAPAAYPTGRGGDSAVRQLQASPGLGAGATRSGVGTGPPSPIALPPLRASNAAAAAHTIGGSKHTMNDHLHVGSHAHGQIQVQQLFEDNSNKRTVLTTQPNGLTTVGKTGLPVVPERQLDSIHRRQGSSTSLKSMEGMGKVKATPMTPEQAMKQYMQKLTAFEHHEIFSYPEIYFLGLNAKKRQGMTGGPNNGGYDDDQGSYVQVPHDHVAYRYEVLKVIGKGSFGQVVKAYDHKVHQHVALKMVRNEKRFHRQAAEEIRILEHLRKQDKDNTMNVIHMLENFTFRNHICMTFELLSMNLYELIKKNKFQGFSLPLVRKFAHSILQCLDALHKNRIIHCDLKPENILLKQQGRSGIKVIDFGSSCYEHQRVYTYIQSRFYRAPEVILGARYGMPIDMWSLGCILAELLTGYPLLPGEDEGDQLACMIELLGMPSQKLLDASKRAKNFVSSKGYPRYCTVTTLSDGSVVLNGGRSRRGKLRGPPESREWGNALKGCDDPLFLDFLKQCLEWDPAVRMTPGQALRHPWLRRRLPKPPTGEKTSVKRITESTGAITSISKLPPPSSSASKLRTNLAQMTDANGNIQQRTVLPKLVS
Kind of data set: Inhibition of wild-type human full length DYRK2 (M1 to S528 residues) expressed in mammalian expression system assessed as remaining activity at 1 uM by Kinomescan method relative to control. A digest of the protocol:
as §2

Data set [7] concerns the target Dual specificity protein kinase CLK2 (Homo sapiens) (UniProt P49760). The experiment in a line: Inhibition of wild-type human partial length CLK2 (D144 to R498 residues) expressed in bacterial expression system assessed as remaining activity at 1 uM by Kinomescan method relative to control. Put shortly: as §2
Data set [8] is described as follows: Initial plasma concentration in Sprague-Dawley rat at 1 mg/kg, iv. The format is ADME, organism-based. Conditions: in vivo. A digest of the protocol:
as §1

Data set [9] can be described thus: AUClast in Sprague-Dawley rat at 1 mg/kg, iv. The class given is ADME, organism-based. Also on record: route intravenous, time 0 - last, dose 1 mg/kg. As to conditions: in vivo. Put shortly: as §1
The nature of data set [10]: Toxicity in Sprague-Dawley rat assessed as adverse effect at 1 mg/kg, iv. The class given is organism-based. Conditions: in vivo. A digest of the protocol: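 Fed Sprague–Dawley rats (n = 3) received one 1 mg/kg iv dose; adverse effects were recorded during the pharmacokinetic study.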
A short description of data set [11]: Metabolic stability in rat liver microsomes. The format is ADME, Microsome. Conditions: read-out: Stabilty. (In general: Liver microsomes are vesicles of endoplasmic reticulum, rich in cytochrome P450 enzymes.)
The target of data set [12] is Calcium/calmodulin-dependent protein kinase type 1B (Homo sapiens, UniProt Q6P2M8). Kind of data set: Binding affinity to wild-type human partial length CAMK1B (W9 to A311 residues) expressed in mammalian expression system measured after 1 hr by competitive binding assay.
Chain of Calcium/calmodulin-dependent protein kinase type 1B (Q6P2M8 whole entry, the tested form may be a part): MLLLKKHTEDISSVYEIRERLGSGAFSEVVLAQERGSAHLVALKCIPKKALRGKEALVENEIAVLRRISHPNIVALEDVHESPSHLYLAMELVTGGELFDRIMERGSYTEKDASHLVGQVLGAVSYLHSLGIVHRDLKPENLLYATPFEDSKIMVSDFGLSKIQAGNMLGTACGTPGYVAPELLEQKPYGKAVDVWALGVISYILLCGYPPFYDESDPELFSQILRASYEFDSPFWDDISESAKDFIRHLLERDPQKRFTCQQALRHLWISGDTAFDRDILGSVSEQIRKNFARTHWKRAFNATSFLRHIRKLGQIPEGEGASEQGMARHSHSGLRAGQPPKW
The target of data set [13] is Dual specificity protein kinase CLK4 (Homo sapiens, UniProt Q9HAZ1). The experiment in a line: Binding affinity to wild-type human partial length CLK4 (R135 to K481 residues) expressed in bacterial expression system measured after 1 hr by competitive binding assay.
Chain of Dual specificity protein kinase CLK4 (Q9HAZ1 whole entry, the tested form may be a part): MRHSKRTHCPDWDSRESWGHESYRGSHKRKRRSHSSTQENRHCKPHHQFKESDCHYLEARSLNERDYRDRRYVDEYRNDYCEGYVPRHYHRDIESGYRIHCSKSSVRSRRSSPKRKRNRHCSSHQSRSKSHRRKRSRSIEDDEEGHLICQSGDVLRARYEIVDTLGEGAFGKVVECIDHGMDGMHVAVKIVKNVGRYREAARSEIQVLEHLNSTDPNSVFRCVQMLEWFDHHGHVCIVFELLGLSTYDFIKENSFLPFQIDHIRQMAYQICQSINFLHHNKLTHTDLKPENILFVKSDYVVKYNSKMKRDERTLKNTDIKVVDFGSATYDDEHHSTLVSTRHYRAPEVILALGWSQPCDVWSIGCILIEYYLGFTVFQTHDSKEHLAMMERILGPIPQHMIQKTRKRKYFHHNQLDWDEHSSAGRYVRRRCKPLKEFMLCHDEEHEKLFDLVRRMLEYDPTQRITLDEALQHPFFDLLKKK
For data set [14], the target named is T2, Dual specificity tyrosine-phosphorylation-regulated kinase 2 (Homo sapiens, UniProt Q92630).
T2 sequence (Q92630 whole entry): T1 sequence (whole entry)
The experiment in a line: Binding affinity to wild-type human full length DYRK2 (M1 to S528 residues) expressed in mammalian expression system measured after 1 hr by competitive binding assay.

The target in data set [15] is Serine/threonine-protein kinase WNK2 (Homo sapiens, UniProt Q9Y3S1). Kind of data set: Binding affinity to wild-type human partial length WNK2 (V47 to D482 residues) expressed in mammalian expression system measured after 1 hr by competitive binding assay.
Chain of Serine/threonine-protein kinase WNK2 (Q9Y3S1 whole entry, the tested form may be a part): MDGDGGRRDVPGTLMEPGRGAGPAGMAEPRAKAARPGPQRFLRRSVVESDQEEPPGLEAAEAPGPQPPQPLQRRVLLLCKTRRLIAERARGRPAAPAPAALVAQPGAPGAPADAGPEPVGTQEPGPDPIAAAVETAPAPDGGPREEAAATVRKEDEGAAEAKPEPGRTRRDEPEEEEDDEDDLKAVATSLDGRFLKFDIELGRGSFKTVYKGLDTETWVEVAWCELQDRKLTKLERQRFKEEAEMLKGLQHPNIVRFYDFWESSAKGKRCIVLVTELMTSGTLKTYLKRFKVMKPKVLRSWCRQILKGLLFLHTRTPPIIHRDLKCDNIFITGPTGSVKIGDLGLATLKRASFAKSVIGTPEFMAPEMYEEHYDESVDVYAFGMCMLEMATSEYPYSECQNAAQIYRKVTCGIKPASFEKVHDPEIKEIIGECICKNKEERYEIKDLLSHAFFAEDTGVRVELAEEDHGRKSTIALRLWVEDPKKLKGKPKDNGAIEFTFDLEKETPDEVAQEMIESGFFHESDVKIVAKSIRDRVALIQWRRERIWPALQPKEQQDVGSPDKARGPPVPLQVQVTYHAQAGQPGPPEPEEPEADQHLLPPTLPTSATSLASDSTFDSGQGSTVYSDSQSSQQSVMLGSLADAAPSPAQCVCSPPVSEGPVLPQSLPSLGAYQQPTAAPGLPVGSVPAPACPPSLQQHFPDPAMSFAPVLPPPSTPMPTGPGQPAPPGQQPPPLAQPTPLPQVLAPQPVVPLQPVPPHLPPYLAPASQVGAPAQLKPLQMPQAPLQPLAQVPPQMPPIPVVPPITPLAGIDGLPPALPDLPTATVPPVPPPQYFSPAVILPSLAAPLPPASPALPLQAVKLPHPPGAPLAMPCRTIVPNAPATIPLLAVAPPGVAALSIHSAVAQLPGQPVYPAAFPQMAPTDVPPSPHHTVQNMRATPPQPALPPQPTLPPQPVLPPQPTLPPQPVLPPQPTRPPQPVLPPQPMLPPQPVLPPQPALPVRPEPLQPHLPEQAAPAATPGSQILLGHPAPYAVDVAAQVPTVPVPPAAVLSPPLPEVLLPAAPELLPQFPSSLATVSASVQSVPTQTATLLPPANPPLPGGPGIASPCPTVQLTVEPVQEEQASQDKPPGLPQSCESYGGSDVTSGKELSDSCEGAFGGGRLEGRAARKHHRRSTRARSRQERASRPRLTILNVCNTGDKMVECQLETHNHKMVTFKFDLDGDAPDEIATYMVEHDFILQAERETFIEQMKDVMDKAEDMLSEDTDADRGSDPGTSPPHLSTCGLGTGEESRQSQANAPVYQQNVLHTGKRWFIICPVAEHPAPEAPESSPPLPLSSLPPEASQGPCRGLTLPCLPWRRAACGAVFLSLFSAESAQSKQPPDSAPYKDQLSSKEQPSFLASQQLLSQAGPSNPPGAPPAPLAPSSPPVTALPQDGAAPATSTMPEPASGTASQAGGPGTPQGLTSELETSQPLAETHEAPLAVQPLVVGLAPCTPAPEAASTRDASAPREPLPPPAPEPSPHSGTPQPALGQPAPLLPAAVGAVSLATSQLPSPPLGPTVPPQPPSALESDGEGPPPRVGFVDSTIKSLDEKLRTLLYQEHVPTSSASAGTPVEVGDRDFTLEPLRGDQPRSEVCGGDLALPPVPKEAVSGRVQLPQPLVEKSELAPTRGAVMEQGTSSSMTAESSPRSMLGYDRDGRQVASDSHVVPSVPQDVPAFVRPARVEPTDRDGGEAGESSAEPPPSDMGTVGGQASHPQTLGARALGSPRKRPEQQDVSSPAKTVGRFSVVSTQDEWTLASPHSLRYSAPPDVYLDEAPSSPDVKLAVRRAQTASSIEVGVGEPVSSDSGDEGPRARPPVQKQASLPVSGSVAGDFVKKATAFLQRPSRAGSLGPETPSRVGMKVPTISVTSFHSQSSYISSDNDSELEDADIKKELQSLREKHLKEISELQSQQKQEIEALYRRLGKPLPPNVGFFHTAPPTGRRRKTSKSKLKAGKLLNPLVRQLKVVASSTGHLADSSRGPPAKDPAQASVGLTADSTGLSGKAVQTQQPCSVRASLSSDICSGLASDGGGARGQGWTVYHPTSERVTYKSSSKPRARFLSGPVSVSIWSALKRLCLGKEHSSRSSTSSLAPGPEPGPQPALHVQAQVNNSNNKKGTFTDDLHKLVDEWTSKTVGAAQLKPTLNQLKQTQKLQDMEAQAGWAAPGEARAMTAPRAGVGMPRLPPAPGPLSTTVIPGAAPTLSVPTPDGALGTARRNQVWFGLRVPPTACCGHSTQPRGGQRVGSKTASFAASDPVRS

Converted amounts (≈) assume the structure as drawn.

As usually defined, the Kd is a measure of binding affinity in units of concentration. One may read the AUC as concentration integrated over time. Low values mean less exposure, high ones more exposure.

Chain of Glycogen synthase kinase-3 beta (Homo sapiens) (P49841 whole entry, looked up, the tested form may be a part): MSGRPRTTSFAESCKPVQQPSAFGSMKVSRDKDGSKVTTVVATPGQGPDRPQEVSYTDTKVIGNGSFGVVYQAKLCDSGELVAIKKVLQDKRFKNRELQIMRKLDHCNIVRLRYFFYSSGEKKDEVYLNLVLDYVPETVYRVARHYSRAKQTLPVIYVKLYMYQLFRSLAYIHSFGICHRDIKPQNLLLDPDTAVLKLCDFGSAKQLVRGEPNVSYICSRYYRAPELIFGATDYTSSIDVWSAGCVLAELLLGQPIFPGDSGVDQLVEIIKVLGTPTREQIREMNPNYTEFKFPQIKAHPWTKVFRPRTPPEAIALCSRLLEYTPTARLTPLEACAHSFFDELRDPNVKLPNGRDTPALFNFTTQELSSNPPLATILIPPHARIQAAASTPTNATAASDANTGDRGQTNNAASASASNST

`CN(C)c1nccc(-c2cnn3ncccc23)n1`: the BPR in [1] is listed as over 0.35. For the same compound, the Activity was 94% in data set [2], 19% in [6], 9.4% in [7] and “Non-Toxic” in data set [10]. Also, the equilibrium dissociation constant (Kd) in data set [3] was found to be 1200 nM; in [12] it was 10000 nM; in data set [13], 61 nM; in data set [14], 360 nM; in data set [15], 10000 nM. In addition, the solubility thermodynamic in data set [4] was 100 µg/mL (≈ 416 µM). The AUC in data set [5] worked out at 276.4 ng·h/mL. Further, the C0 in data set [8] was 1331.5 ng/mL. In addition, in [9], the AUClast is 275.3 ng·h/mL. Besides, the microsomal CLint in [11] turned out to be 231 µL/min/mg.

These data come from ChEMBL document CHEMBL4808225, “Discovery and Characterization of Selective and Ligand-Efficient DYRK Inhibitors” (J Med Chem, 2021).
